For 16 compounds, EC50, Sensitivity and Inhibition results are on record in ChEMBL document CHEMBL1123519, “Chemically stable homocinnamyl analogues of the leukotrienes: synthesis and preliminary biological evaluation” (J Med Chem, 1986).

Calls of active or inactive are those of the source. The rule behind the calls is not given here.

For assay [1], the species on record is Cavia porcellus. Put plainly: Compound was evaluated for its activity in vitro with use of isolated guinea pig tracheal spiral strips in the presence (control ). The assay is classed as functional. The conditions noted are these: Trachea. A digest of the protocol:
(§1)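 Guinea pig tracheal strips held at 2 g resting tension and stabilized 60 min, with bath fluid changed every 15 min. Contraction to carbachol 30 μM, wash, then restabilized 60 min. Cumulative agonist concentration-response curves were run, with responses expressed as % of carbachol maximum. L-cysteine 3 mM or L-serine borate 45 mM was preincubated 30 min. EC50 was derived by linear regression, and significance by paired t test (p<0.05).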

The species entered for assay [2] is Cavia porcellus. Description: Compound was evaluated for its activity in vitro with use of isolated guinea pig tracheal spiral strips in the presence of L-serine borate (45 mM). The assay is classed as functional. The settings on record: Trachea. The procedure, abridged:
as §1

The species entered for assay [3] is Cavia porcellus. Put plainly: Compound was evaluated for its activity in vitro with use of isolated guinea pig tracheal spiral strips in the presence of L-cysteine (3 mM). The assay is classed as functional. The settings on record: Trachea. A digest of the protocol:
as §1

Assay [4] is filed under the species Cavia porcellus. Description: Compound was tested for FPL-55712 sensitivity in the absence of metabolic inhibitors; No sensitivity. The assay is classed as functional, organism-based. A digest of the protocol:
(§2)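 Guinea pig tracheal strips at 2 g resting tension, stabilized 60 min, carbachol (30 μM) reference contraction, restabilized 60 min. FPL-55712 10 μM was preincubated 30 min before cumulative agonist curves, without metabolic inhibitors. EC50 values were compared with and without antagonist by Student's paired t test (p<0.05). Kb was obtained by the Furchgott method.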

For assay [5], the species on record is Cavia porcellus. Description: Compound was tested for inhibition of LTE4 (8 nM)-induced contraction of isolated guinea pig trachea at 10 mM concentration. The settings on record: in the assay text read “10 µM” for “10 mM”. The assay is classed as functional. A digest of the protocol: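 Isolated guinea pig trachea contracted with LTE4 8 nM. Analogue present in the bath, and inhibition of the LTE4 contraction expressed as percent.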

For assay [6], the species on record is Cavia porcellus. Description: Compound was evaluated for its activity in vitro with use of isolated guinea pig tracheal spiral strips in the presence (control ); Not active. The assay is classed as functional, Trachea. The procedure, abridged:
as §1

Assay [7] is filed under the species Cavia porcellus. Put plainly: Compound was tested for FPL-55712 sensitivity in the absence of metabolic inhibitors; Yes. The assay is classed as functional, organism-based. The procedure, abridged: as §2

`CCCCCCCc1cccc(C/C=C/[C@H](SCC(N)C(=O)O)[C@H](O)CCCC(=O)O)c1` (some centres not stated): a half-maximal response in assay [1] (EC50) required 4830 nM.
For `CCCCCCCc1ccccc1C/C=C/[C@H](SCC(NC(=O)CCC(N)C(=O)O)C(=O)NCC(=O)O)[C@H](O)CCCC(=O)O` (some centres not stated), the EC50 (as a rule, the concentration giving half of the maximal effect) was found to be 18600 nM in assay [1] and 18400 nM in assay [2].
`CCCCCCCc1cccc(C/C=C/[C@H](SC[C@H](N)C(=O)NCC(=O)O)[C@H](O)CCCC(=O)O)c1`: the EC50 in assay [3] was 4770 nM.
In the case of `CCCCCCOc1ccc(C/C=C/[C@H](SCC(NC(=O)CCC(N)C(=O)O)C(=O)NCC(=O)O)[C@H](O)CCCC(=O)O)cc1` (some centres not stated), the Sensitivity entry in assay [4] is “No sensitivity”. In addition, the EC50 in assay [1] amounted to 1280 nM; in assay [2], 256 nM.
`CCCCCCOc1cccc(C/C=C/[C@H](SC[C@H](N)C(=O)NCC(=O)O)[C@H](O)CCCC(=O)O)c1`: the Inhibition – broadly, the percentage by which the read-out fell short of the control – in assay [5] worked out at 24%. Further, the EC50 entry in assay [6] is “Not Active”.
In the case of `CCCCCCOc1ccc(C/C=C/[C@H](SC[C@H](N)C(=O)NCC(=O)O)[C@H](O)CCCC(=O)O)cc1`, the Sensitivity result in assay [7] was “Active”. The same compound had an EC50 in assay [1] of 9100 nM.
Regarding `CCCCC/C=C\C\C=C/C=C/C=C/[C@@H](SC[C@H](N)C(=O)NCC(=O)O)[C@@H](O)CCCC(=O)O` [LEUKOTRIENE D4], the EC50 turned out to be 3.92 nM in assay [1] and 0.513 nM in assay [3].
Take `CCCCCCCc1ccc(C/C=C/[C@H](SCC(NC(=O)CCC(N)C(=O)O)C(=O)NCC(=O)O)[C@H](O)CCCC(=O)O)cc1` (some centres not stated): the EC50 in assay [1] amounted to 574 nM; in assay [2], 74.5 nM.
Take `CCCCCCCc1ccc(C/C=C\[C@@H](SC[C@H](N)C(=O)NCC(=O)O)[C@@H](O)CCCC(=O)O)cc1`: the EC50 in assay [1] was determined as 2680 nM; in assay [3], 251 nM.
For `CCCCCCCc1ccccc1C/C=C/[C@H](SC[C@H](N)C(=O)NCC(=O)O)[C@H](O)CCCC(=O)O`, the 50% effective concentration (EC50) in assay [3] turned out to be 1870 nM.
In turn, `CCCCCCOc1ccccc1C/C=C/[C@H](SC[C@H](N)C(=O)NCC(=O)O)[C@H](O)CCCC(=O)O` yielded an Inhibition in assay [5] of 18%. Also, the EC50 result in assay [6] is given as “Not Active”.
In assay [1], `CCCCCCCc1ccc(C/C=C/[C@H](SCC(N)C(=O)O)[C@H](O)CCCC(=O)O)cc1` (some centres not stated) had an EC50 of 1700 nM.
`CCCCC/C=C/c1cccc(C/C=C/[C@H](SC[C@H](N)C(=O)NCC(=O)O)[C@H](O)CCCC(=O)O)c1` gave an EC50 in assay [1] of 13000 nM.
Take `CCCCCCCc1cccc(C/C=C/[C@H](SCC(NC(=O)CCC(N)C(=O)O)C(=O)NCC(=O)O)[C@H](O)CCCC(=O)O)c1` (some centres not stated): the EC50 in assay [1] was 1360 nM; in assay [2], 447 nM.
Compound `CCCCCCCc1ccccc1C/C=C/[C@H](SCC(N)C(=O)O)[C@H](O)CCCC(=O)O` (some centres not stated) gave an Inhibition in assay [5] of 28%.
As for `CCCCC/C=C/c1ccc(C/C=C/[C@H](SCC(NC(=O)CCC(N)C(=O)O)C(=O)NCC(=O)O)[C@H](O)CCCC(=O)O)cc1` (some centres not stated), the EC50 was determined as 3820 nM in assay [1] and 451 nM in assay [2].
